Results: ChEMBL document CHEMBL4513216, “Probing the Open Global Health Chemical Diversity Library for Multistage-Active Starting Points for Next-Generation Antimalarials” (ACS Infect Dis, 2020)

Experiment: Toxicity liver stage against HepG2, at 10uM
Type: cell-based
Parameters: test concentration 10 uM, cell line HepG2-A16-CD81EGFP
Settings: human, HepG2-A16-CD81EGFP cells; read-out: INHIBITION
How it was run: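 Uninfected HepG2-A16-CD81EGFP cells, 3 × 10^3 per well, 1536-well, plated on prespotted compound at 10 μM final, parasite-free screening media added to match infected plates; puromycin 10 μM positive, DMSO 0.5% negative; run in parallel with 48 h PbLuc assay at 37 °C, 5% CO2; viability by CellTiter-Glo luminescence, normalized to controls.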

Row | Structure (SMILES) | cytotoxicity at 10 µM [%]
1 | Cc1cc(C)c2nc(C)cc(C(=O)NC(C)c3nnn[nH]3)c2c1 (stereo unspecified) | 7.24
2 | Cc1cnc(N2CCCC3(CCOCC3)C2)nc1 | -116
3 | CCOC1CCN(C(=O)NCc2ccc(C(=O)N(C)C(C)C)cc2)CC1 | -6.55
4 | CNc1nc(C(=O)N2CCC3(CCCN(CCOC)C3=O)C2)cs1 (stereo unspecified) | 7.55
5 | CN(CCc1cn[nH]c1)C(=O)C1CC(=O)N(Cc2cccnc2)C1 (stereo unspecified) | -0.812
6 | CN(Cc1nnc(C2CC2)n1C)S(=O)(=O)c1ccccc1F | 16.8
7 | Cc1nc(N2CCN(C)CC2)ncc1C(=O)N1CCC(O)(CO)CC1 | -0.395
8 | Cc1cc(C(F)(F)F)nc(CNC(=O)C2CCCCCN2C)n1 (stereo unspecified) | -46
9 | CN(C(=O)c1cccc(C#N)c1)c1nnc(C2CCOC2)s1 (stereo unspecified) | 5.96
10 | c1ccc(-c2nnn3c2COC(CNCC2CCOCC2)C3)cc1 (stereo unspecified) | 11
11 | Cc1noc(CN2CCN(Cc3cccs3)CC2)n1 | -6.23
12 | c1cc(NCc2ccsc2)cc(-c2nnc[nH]2)c1 | -54.5
13 | Fc1cnc(N2C[C@H]3CN(Cc4cccc(F)c4)C[C@H]3C2)nc1 | 10.4
14 | Cc1nc(CN2CCC(C(=O)O)(n3ccc(C(C)C)n3)CC2)co1 | -125
15 | Cc1ncsc1CN1C[C@@H](OCc2ccncc2)[C@H]2OCCC[C@H]21 | -148
16 | COc1cccc(C2c3c(n[nH]c3C)N=C3COC(=O)C32)c1OC (stereo unspecified) | -5.34
17 | Cc1nc[nH]c1CN1C[C@H]2CC[C@@H](C1)N(C(=O)CCn1cncn1)C2 | 1.15
18 | COCC1N(C(=O)N2CCOCC2)C2CCC1(O)CC2 (stereo unspecified) | -0.791
19 | CCOC1COC2(CCN(Cc3ccc(C)cc3)CC2)C1 (stereo unspecified) | -8.28
20 | Cc1c[nH]nc1C1CCCCN1C(=O)CCn1nccc1C (stereo unspecified) | -6.39
21 | CC(C)(C)c1cc(CN2C[C@@H]3CC[C@H]2CN(Cc2cscn2)C3)n[nH]1 | 5.13
22 | CC(C)Cc1nc(CSCC(=O)N2CCC(C)CC2)no1 | 2.25
23 | COc1ccccc1-c1ncc(CN2CCCC[C@H](N(C)C)C2)s1 | -5.23

Row | Structure (SMILES) | cytotoxicity at 10 µM [%]
24 | CCO[C@@H]1CO[C@@]2(CCCN(Cc3scnc3C)C2)C1 | -9.06
25 | Cc1cc(-c2nn3c(C4CC4)nnc3s2)on1 | -2.37
26 | CC(CC#N)N1CCN(C(=O)OC(C)(C)C)CC1 (stereo unspecified) | -2.72
27 | O=C(NCCCN1CCCC1=O)Nc1ccc(Br)cc1Cl | -2.18
28 | COCCCC(=O)Nc1cccnc1N1CCCCC1 | -6.34
29 | CC(C)c1nc(C2CCCN(C(=O)CS(=O)(=O)C(C)C)C2)no1 (stereo unspecified) | 8.75
30 | CN(C)Cc1nnc2n1CCN(Cc1ccccn1)CC2 | 2.05
31 | COCCN1C(=O)CC(N2CCN(c3ccc(OC)cc3)CC2)C1=O (stereo unspecified) | -12.6
32 | CN(Cc1cccc(F)c1)C1CCN(CCc2ccccn2)CC1 | -5.38
33 | Cc1nn(CC(=O)N2CCCC2Cn2cccn2)c(C)c1Cl (stereo unspecified) | 2.27
34 | CC(C)(C)C(=O)N1CCC2(CC1)CC(Oc1ccccc1)CO2 (stereo unspecified) | 4.12
35 | Cc1cccc(COC[C@@H]2CC[C@H]3[C@H](CCN3C(=O)CC3CC3)O2)n1 | -64.8
36 | O=C1COc2cc(C(=O)NS(=O)(=O)c3cc(Cl)ccc3Cl)ccc2N1 | -7.96
37 | CN(C)C(=O)C1OC2(CCN(c3ncc(F)cn3)CC2)c2ccccc21 (stereo unspecified) | 6.27
38 | CN(Cc1cccnc1)C1CC2(CCN(c3ccccn3)CC2)C1 | 2.86
39 | Cc1ncc(CNc2cnccc2CO)s1 | -24.7
40 | Cc1ccc(N2C[C@@H]3OCCN(CC4CC4)[C@@H]3C2)nn1 | 3.59
41 | Cc1cnccc1N1CCCN(Cc2ccc(-c3cc[nH]n3)o2)CC1 | -5.13
42 | Cc1noc(C)c1C(=O)N1Cc2ncn(C)c2C(COCC2CC2)C1 (stereo unspecified) | -111
43 | Cc1ccc(C2CCCCCN2Cc2cn(C)nc2C)cc1 (stereo unspecified) | -8.56
44 | O=C(c1ccccn1)N1CCCC(c2cc(C(F)F)n3ncnc3n2)C1 (stereo unspecified) | -1.74
45 | Cc1cc(NC(=O)CN2CCN(c3nccs3)C(C)C2)n(C)n1 (stereo unspecified) | -4.2
46 | Cc1ccc(NC2CCN(C(=O)c3ccsc3)CC2)nn1 | -9.08

Row | Structure (SMILES) | cytotoxicity at 10 µM [%]
47 | Cc1cccc(C(=O)N2CCN(c3ccccc3F)CC2)n1 | 1.83
48 | CCOC(=O)[C@@H]1CN2CCNC[C@@H]2[C@H]1c1ccccc1 | 3.88
49 | O=C(N[C@H]1COC[C@@H]1N1CCCC1)c1c[nH]nc1C1CCCCC1 | -5.59
50 | CSc1ncccc1C(=O)N1C[C@@H]2CC[C@H]1CN(c1cnccn1)C2 | -2.72
51 | CCCn1ccnc1CN1CCCC(O)(CN(C)C)CC1 (stereo unspecified) | 1.33
52 | Cc1ccc2oc(C(=O)N3CCCC(c4noc(C)n4)C3)cc2n1 (stereo unspecified) | -3.56
53 | Cc1nc(C2CCN(C(=O)c3ccc(=O)n(C)c3)CC2)c2sccn12 | -5.38
54 | CCc1cc(C(=O)N2CCc3nc4c(C)csc4c(=O)n3CC2)on1 | -14.9
55 | CCc1cc(CN(C)C(=O)CN2CC(c3ccccc3)CC2=O)on1 (stereo unspecified) | -4.81
56 | Cc1nn2cccnc2c1C(=O)N1CCCC(Nc2ccccc2)C1 (stereo unspecified) | 5.82
57 | OCC(CO)N1CCCC(Cc2cnc(Nc3ccccn3)cn2)C1 (stereo unspecified) | -5.97
58 | N#Cc1cc(F)ccc1CN1CCCC1Cn1cccn1 (stereo unspecified) | 2.01
59 | COCC1c2nnn(C)c2CCN1C(=O)CCc1cccc(OC)c1 (stereo unspecified) | -90.4
60 | COc1cc(CN(C)C(=O)NCc2cccnc2OC)ccc1SC | -8.82
61 | CC(C)(C)Nc1c(C2CCCN(C(=O)C3CC3)C2)nc2ccccn12 (stereo unspecified) | 8.07
62 | Cn1nnc(NCc2ccc(-c3ccc(Cl)cc3)o2)n1 | -7.15
63 | COc1cc(F)ccc1C(C(=O)O)N(C)Cc1ccon1 (stereo unspecified) | -5.31
64 | CC(C)(C(=O)NCC1CCN(Cc2ncc[nH]2)C1)c1ccccc1 (stereo unspecified) | 2.15
65 | Cn1c(=O)c2cc(C(=O)NCc3ccncc3)ccc2n(C)c1=O | -11.1
66 | CN(Cc1cc(Cl)cc2cccnc12)CC1CCN(CCO)CC1 | -5.2
67 | O=S1(=O)COCCN1Cc1ccc(F)c(C(F)(F)F)c1 | 7.52
68 | CCCC(=O)NS(=O)(=O)c1ccc(C#N)c(C(F)(F)F)c1 | -12.8
69 | Cc1nnc(NCc2ccccc2Cl)c(C#N)c1C | -5.06

Row | Structure (SMILES) | cytotoxicity at 10 µM [%]
70 | Cc1ccc2c(n1)N(CCN(C)C)CCN(C(=O)c1cscn1)C2 | -72.7
71 | COC1COC2(CCN(Cc3ccc4c(c3)OCO4)CC2)C1 (stereo unspecified) | 0.729
72 | N#Cc1cccnc1OC1CCN(S(=O)(=O)c2ccc(Br)cc2)CC1 | 3.61
73 | Cc1cc(C)c2c(c1)NC(=O)C2CC(=O)O (stereo unspecified) | 9.13
74 | COCCOc1ccccc1C(=O)N1CCCC(c2cc(C)[nH]n2)C1 (stereo unspecified) | -22.6
75 | COC[C@@H]1CC[C@H]2[C@H](CCN2S(=O)(=O)c2ccc(F)cc2)O1 | -2.76
76 | CNc1nc(C)cc(NC2CCCN(C3Cc4ccccc4C3)C2)n1 (stereo unspecified) | 12.5
77 | Cn1cc(N2CCC3(CCN(Cc4nccs4)C3)C2=O)cn1 (stereo unspecified) | 3.76
78 | O=C(c1cccs1)N1CCCn2c(nc(CN3CCCC3)cc2=O)C1 | -3.32
79 | CN(Cc1ccc(F)cc1)[C@@H]1CN(S(=O)(=O)N(C)C)C[C@H]1O | -1.34
80 | CC(C)N1CCCC2(CCN(C(=O)CCCn3ccnc3)C2)C1=O (stereo unspecified) | -6.43
81 | CN1CCN(c2ccc(F)cc2NC(=O)NCCn2ccnc2)CC1 | 1.69
82 | CCC(C)(CC(=O)OC)NCc1cc(C)on1 (stereo unspecified) | -1.88
83 | CN(C)c1ncc(I)c(C2CCCN2S(C)(=O)=O)n1 (stereo unspecified) | 3.8
84 | Cn1cc(S(=O)(=O)NCCc2nnc3ccccn23)cn1 | 8.43
85 | Cc1ccsc1C(=O)NC1CCS(=O)(=O)c2ccccc21 (stereo unspecified) | 2.93
86 | Cc1cc(CN2CC3(CCN(C(=O)C4CC4)CC3)CC2C(=O)O)oc1C (stereo unspecified) | 1.1
87 | Fc1cccc(-c2c[nH]c(C3CCCN3)n2)c1 (stereo unspecified) | -5.93
88 | CCc1noc(C)c1C(=O)Nc1cnn(CC(=O)NC2CCCC2)c1 | -3.08
89 | O=S(=O)(NCC(O)c1ccc2c(c1)CCO2)c1ccccc1F (stereo unspecified) | -8.25
90 | CCOCC(O)c1nc2c([nH]1)CC(C)(C)CNC2=O (stereo unspecified) | 4.71
91 | Cn1cc(Br)c(=O)c(NS(=O)(=O)c2ccccc2F)c1 | -2.62
92 | Cc1ccccc1C(=O)N1CCC(n2nnc3cc(F)ccc32)CC1 | 3.94

Row | Structure (SMILES) | cytotoxicity at 10 µM [%]
93 | CCc1oc(C(=O)NCCc2cc(O)nc(C)n2)cc1CN1CCCC1 | 13.1
94 | Cc1cccc(N2CCN(C(=O)CNCCn3cccn3)CC2)c1 | -6.16
95 | CNCC(=O)N1CCCC(c2cccc(Nc3nc(C)cc(C)n3)n2)C1 (stereo unspecified) | -5.07
96 | CCOC(=O)c1ccc(CNC(=O)c2ccncc2Cl)o1 | 6.93
97 | Clc1cnccc1N1CCCC2(CCCOC2)C1 (stereo unspecified) | -2.35
98 | CCOc1ccnc(N2CCN(C(=O)c3ccc(OC)cc3)CC2)n1 | -15.6
99 | CC(C)Cn1cnc(S(=O)(=O)NCCc2nnc3ccccn23)c1 | 6.48
100 | O=C(Cc1ccsc1)N1CCCC(CNS(=O)(=O)Cc2ccccc2)C1 (stereo unspecified) | 4.24
101 | CCNc1ccnc(NCC2(N(C)C)CCOCC2)n1 | -0.686
102 | Cn1ncc2cnn(CC(O)COc3cccc4[nH]ccc34)c2c1=O (stereo unspecified) | 13.2
103 | COCCCC1(CO)CCCN(CCc2ccccc2)C1 (stereo unspecified) | -9.99
104 | CC(Cc1c(F)cccc1F)NC(=O)Nc1cnn(CC(N)=O)c1 (stereo unspecified) | -2.96
105 | COc1ccccc1NC(=O)C1(c2ccccc2)CCOCC1 | 7.59
106 | Brc1ccc(C2(CNCc3cc[nH]c3)CCOCC2)cc1 | 9.17
107 | Cc1cnn(CC2CN(Cc3nc4cccnc4[nH]3)CCO2)c1 (stereo unspecified) | -1.04
108 | O=C(C(C1CC1)C1CC1)N1CCC(n2ccnn2)CC1 | -45.7
109 | N#Cc1cc(F)ccc1Cn1cncn1 | 11.4
110 | O=C(Nc1cn[nH]c1)N(CCCO)C1CCc2ccccc21 (stereo unspecified) | -1.74
111 | Cc1nc(-c2ccnn2C)cc(C2CCCN(S(C)(=O)=O)C2)n1 (stereo unspecified) | -0.66
